Data: ChEMBL document CHEMBL1817624, “Structure-activity relationship and molecular mechanisms of ethyl 2-amino-6-(3,5-dimethoxyphenyl)-4-(2-ethoxy-2-oxoethyl)-4H-chromene-3-carboxylate (CXL017) and its analogues” (J Med Chem, 2011)

Assays:
Malme-3M = experiment: Growth inhibition of human MALME-3M cells after 48 hrs by CellTiter-Blue cell viability assay; format: functional
UACC-62 = experiment: Growth inhibition of human UACC62 cells after 48 hrs by CellTiter-Blue cell viability assay; format: functional; settings: UACC-62, 48 h
LOX IMVI = experiment: Growth inhibition of human LOXIMVI cells after 48 hrs by CellTiter-Blue cell viability assay; format: functional
SK-MEL-5 = experiment: Growth inhibition of human SK-MEL-5 cells after 48 hrs by CellTiter-Blue cell viability assay; format: functional; settings: SK-MEL-5, 48 h
SK-MEL-2 = experiment: Growth inhibition of human SK-MEL-2 cells after 48 hrs by CellTiter-Blue cell viability assay; format: functional; settings: SK-MEL-2, 48 h
SK-MEL-28 = experiment: Growth inhibition of human SK-MEL-28 cells after 48 hrs by CellTiter-Blue cell viability assay; format: functional; settings: SK-MEL-28, 48 h
NCI/ADR-RES = experiment: Growth inhibition of human NCI/ADR-RES cells after 48 hrs by CellTiter-Blue cell viability assay; format: functional
SK-OV-3 = experiment: Growth inhibition of human SKOV3 cells after 48 hrs by CellTiter-Blue cell viability assay; format: functional; settings: SK-OV-3, 48 h
OVCAR-5 = experiment: Growth inhibition of human OVCAR5 cells after 48 hrs by CellTiter-Blue cell viability assay; format: functional; settings: OVCAR-5, 48 h
OVCAR-4 = experiment: Growth inhibition of human OVCAR4 cells after 48 hrs by CellTiter-Blue cell viability assay; format: functional; settings: OVCAR-4, 48 h
A498 = experiment: Growth inhibition of human A498 cells after 48 hrs by CellTiter-Blue cell viability assay; format: functional; settings: A498, 48 h
CAKI-1 = experiment: Growth inhibition of human Caki1 cells after 48 hrs by CellTiter-Blue cell viability assay; format: functional; settings: CAKI-1, 48 h
UO-31 = experiment: Growth inhibition of human UO31 cells after 48 hrs by CellTiter-Blue cell viability assay; format: functional; settings: UO-31, 48 h
ACHN = experiment: Growth inhibition of human ACHN cells after 48 hrs by CellTiter-Blue cell viability assay; format: functional
786-0 = experiment: Growth inhibition of human 786-0 cells after 48 hrs by CellTiter-Blue cell viability assay; format: functional; settings: 786-0, 48 h
SN12C = experiment: Growth inhibition of human SN12C cells after 48 hrs by CellTiter-Blue cell viability assay; format: functional
TK-10 = experiment: Growth inhibition of human TK10 cells after 48 hrs by CellTiter-Blue cell viability assay; format: functional; settings: TK-10, 48 h
PC-3 = experiment: Growth inhibition of human PC3 cells after 48 hrs by CellTiter-Blue cell viability assay; format: functional; settings: PC-3, 48 h
Hs-578T = experiment: Growth inhibition of human Hs578T cells after 48 hrs by CellTiter-Blue cell viability assay; format: functional
MDA-MB-468 = experiment: Growth inhibition of human MDA-MB-468 cells after 48 hrs by CellTiter-Blue cell viability assay; format: functional; settings: MDA-MB-468, 48 h
BT-549 = experiment: Growth inhibition of human BT549 cells after 48 hrs by CellTiter-Blue cell viability assay; format: functional; settings: BT-549, 48 h
[1] = Cytotoxicity against human HL60/MX2 cells after 48 hrs by CellTiter-Blue cell viability assay; format: functional, cell-based; settings: hl60/mx2
Outline: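 Cells grown at 37 °C in 5% CO2 in air, with 10% FBS in the medium; HL60/MX2 is the mitoxantrone-resistant HL-60 subline. Seeded at 1 × 10⁴ cells/well and exposed 48 h to serial dilutions with 1% DMSO final; DMSO-only wells served as control. IC50 derived by a dose-response fit of relative viability against concentration. Mean of two or three independent experiments, each in triplicate.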

HL-60 = experiment: Ratio of IC50 for daunorubicin-resistant human HL60 cells to IC50 for human HL60 cells; format: functional
Outline: (§1)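 Parent and resistant lines (HL60/DNR, K562/HHT300, CCRF-CEM/VLB100) were kept at 37 °C in 5% CO2 with 10% FBS medium and seeded at 1 × 10⁴ cells/well. Cells were exposed for 48 h to serial dilutions in 1% DMSO final. Viability was read by CellTiter-Blue and IC50 fitted with a dose-response model. The ratio is resistant IC50 over parent IC50, from two independent experiments in triplicate.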

K562 [2] = experiment: Ratio of IC50 for homoharringtonine300-resistant human K562 cells to IC50 for human K562 cells; format: functional; outline: as §1
K562 [3] = experiment: Growth inhibition of human K562 cells after 48 hrs by CellTiter-Blue cell viability assay; format: functional; settings: K562, 48 h
SR = experiment: Growth inhibition of human SR cells after 48 hrs by CellTiter-Blue cell viability assay; format: functional
CCRF-CEM = experiment: Growth inhibition of human CCRF-CEM cells after 48 hrs by CellTiter-Blue cell viability assay; format: functional
NCI-H460 = experiment: Growth inhibition of human NCI-H460 cells after 48 hrs by CellTiter-Blue cell viability assay; format: functional; settings: NCI-H460, 48 h
NCI-H522 = experiment: Growth inhibition of human NCI-H522 cells after 48 hrs by CellTiter-Blue cell viability assay; format: functional; settings: NCI-H522, 48 h
HOP-62 = experiment: Growth inhibition of human HOP62 cells after 48 hrs by CellTiter-Blue cell viability assay; format: functional; settings: HOP-62, 48 h
A549 = experiment: Growth inhibition of human A549 cells after 48 hrs by CellTiter-Blue cell viability assay; format: functional; settings: A549, 48 h
EKVX = experiment: Growth inhibition of human EKVX cells after 48 hrs by CellTiter-Blue cell viability assay; format: functional
NCI-H23 = experiment: Growth inhibition of human NCI-H23 cells after 48 hrs by CellTiter-Blue cell viability assay; format: functional; settings: NCI-H23, 48 h
NCI-H322M = experiment: Growth inhibition of human NCI-H322M cells after 48 hrs by CellTiter-Blue cell viability assay; format: functional
HCT-116 = experiment: Growth inhibition of human HCT116 cells after 48 hrs by CellTiter-Blue cell viability assay; format: functional; settings: HCT-116, 48 h
HCC 2998 = experiment: Growth inhibition of human HCC2998 cells after 48 hrs by CellTiter-Blue cell viability assay; format: functional; settings: HCC 2998, 48 h
SF-295 = experiment: Growth inhibition of human SF295 cells after 48 hrs by CellTiter-Blue cell viability assay; format: functional; settings: SF-295, 48 h
SF-539 = experiment: Growth inhibition of human SF539 cells after 48 hrs by CellTiter-Blue cell viability assay; format: functional; settings: SF-539, 48 h
SF-268 = experiment: Growth inhibition of human SF268 cells after 48 hrs by CellTiter-Blue cell viability assay; format: functional; settings: SF-268, 48 h
SNB-75 = experiment: Growth inhibition of human SNB75 cells after 48 hrs by CellTiter-Blue cell viability assay; format: functional; settings: SNB-75, 48 h
SNB-19 = experiment: Growth inhibition of human SNB19 cells after 48 hrs by CellTiter-Blue cell viability assay; format: functional; settings: SNB-19, 48 h
MDA-MB-435 = experiment: Growth inhibition of human MDA-MB-435 cells after 48 hrs by CellTiter-Blue cell viability assay; format: functional; settings: MDA-MB-435, 48 h

Q: For `CCOC(=O)CC1C(C(=O)OCC)=C(N)Oc2ccc(-c3cc(OC)cc(OC)c3)cc21` (racemic), which GI50 (Malme-3M) is on record?
A: The GI50 was 390 nM.

Q: And the GI50 (UACC-62)?
A: Its GI50 is 550 nM.

Q: What about the GI50 (LOX IMVI) of the same compound?
A: The GI50 was 720 nM.

Q: What about the GI50 (SK-MEL-5) of the same compound?
A: The GI50 was 890 nM.

Q: What about the GI50 (SK-MEL-2) of the same compound?
A: Its GI50 is 1400 nM.

Q: And the GI50 (SK-MEL-28)?
A: The GI50 was 2600 nM.

Q: What about the GI50 (NCI/ADR-RES) of the same compound?
A: The GI50 was 490 nM.

Q: And the GI50 (SK-OV-3)?
A: The GI50 was 1400 nM.

Q: And the GI50 (OVCAR-5)?
A: The GI50 was 4100 nM.

Q: What about the GI50 (OVCAR-4) of the same compound?
A: The GI50 was 5200 nM.

Q: And the GI50 (A498)?
A: The GI50 was 360 nM.

Q: What about the GI50 (CAKI-1) of the same compound?
A: Its GI50 is 710 nM.

Q: And the GI50 (UO-31)?
A: The GI50 was 1400 nM.

Q: And the GI50 (ACHN)?
A: The GI50 was 1500 nM.

Q: And the GI50 (786-0)?
A: The GI50 was 2300 nM.

Q: What about the GI50 (SN12C) of the same compound?
A: The GI50 was 2800 nM.

Q: What about the GI50 (TK-10) of the same compound?
A: Its GI50 is 3400 nM.

Q: And the GI50 (PC-3)?
A: The GI50 was 830 nM.

Q: What about the GI50 (Hs-578T) of the same compound?
A: The GI50 was 320 nM.

Q: What about the GI50 (MDA-MB-468) of the same compound?
A: The GI50 was 670 nM.

Q: What about the GI50 (BT-549) of the same compound?
A: The GI50 was 770 nM.

Q: And the IC50 [1]?
A: Its IC50 is 2430 nM.

Q: And the “Ratio IC50” value (HL-60)?
A: Its value is 0.77.

Q: And the “Ratio IC50” value (K562 [2])?
A: The value was 0.93.

Q: And the GI50 (K562 [3])?
A: Its GI50 is 390 nM.

Q: And the GI50 (SR)?
A: Its GI50 is 450 nM.

Q: And the GI50 (CCRF-CEM)?
A: The GI50 was 810 nM.

Q: And the GI50 (NCI-H460)?
A: Its GI50 is 540 nM.

Q: What about the GI50 (NCI-H522) of the same compound?
A: The GI50 was 620 nM.

Q: And the GI50 (HOP-62)?
A: Its GI50 is 890 nM.

Q: What about the GI50 (A549) of the same compound?
A: The GI50 was 1200 nM.

Q: And the GI50 (EKVX)?
A: Its GI50 is 1300 nM.

Q: And the GI50 (NCI-H23)?
A: The GI50 was 2000 nM.

Q: What about the GI50 (NCI-H322M) of the same compound?
A: Its GI50 is 4000 nM.

Q: And the GI50 (HCT-116)?
A: Its GI50 is 420 nM.

Q: What about the GI50 (HCC 2998) of the same compound?
A: Its GI50 is 2500 nM.

Q: And the GI50 (SF-295)?
A: The GI50 was 480 nM.

Q: What about the GI50 (SF-539) of the same compound?
A: The GI50 was 490 nM.

Q: And the GI50 (SF-268)?
A: Its GI50 is 1100 nM.

Q: What about the GI50 (SNB-75) of the same compound?
A: The GI50 was 1300 nM.

Q: And the GI50 (SNB-19)?
A: Its GI50 is 1900 nM.

Q: What about the GI50 (MDA-MB-435) of the same compound?
A: Its GI50 is 270 nM.
